Results as given in the array DNA melting data of Ke et al. (doi:10.1101/2024.01.08.574731).

How the values were obtained:
[1] = folding enthalpy; higher = less favourable; fluorescence melt of hairpins on a sequencing array, two-state fit; details: sodium 0.088 M
In short: (§1)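 Folding enthalpy and melting temperature come from bootstrapped two-state fits to Cy3 fluorescence of library hairpins carrying annealed Cy3 and quencher oligos on a sequenced MiSeq flow cell. Imaging was done in 50 mM Na-HEPES pH 8.0, 25 mM NaCl, stepping by 2.5 °C up to 60 °C, and signals were normalised to pre-quench Cy3 and to control constructs. Results of four replicates were combined by inverse variance, and fitted temperatures were raised by 9.35 °C to match UV melts.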

[2] = melting temperature; fluorescence melt of hairpins on a sequencing array, two-state fit, raised by 9.35 °C to match UV melts; details: sodium 0.088 M
In short: as §1

Sequence	folding enthalpy [1]	Tm [2]
GATTCAGGAAACTGGATC (((.(((....))).)))	-36.7 kcal/mol	41.9 °C
GATCCGCGCCGGATC ((((((...))))))	-33.9 kcal/mol	60 °C
GCCCTTCGAAAGAAAGGC (((.(((....))).)))	-28.5 kcal/mol	45.1 °C
GCATCGCGAAAGCGTGGC ((..(((....)))..))	-15.8 kcal/mol	54.7 °C
GTCGCTGGAAACAGTGAC (((.(((....))).)))	-50.4 kcal/mol	54.9 °C
GATTCACGAAAGTGCATC (((.(((....))).)))	-26.4 kcal/mol	40.2 °C
GGTACGGGAAACCGTATC (.(((((....))))).)	-25.7 kcal/mol	49.7 °C
GGCACACGAAAGTGAGCC (((.(((....))).)))	-38.1 kcal/mol	63.5 °C
GCTATCGAAAGATGAAGC ((((((....)))..)))	-16.2 kcal/mol	32.8 °C
GATCAGCAGGCTGATC ((((((....))))))	-42.1 kcal/mol	59.2 °C
GATAAGCCGAAAGGCATC (((..(((....))))))	-9.19 kcal/mol	32 °C
GCACGCGGAAACGCACGC ((..(((....)))..))	-18.1 kcal/mol	47.2 °C
GGTAGAGGAAACTCCACC (((.(((....))).)))	-28.2 kcal/mol	31.6 °C
GCCAACGGAAACATTGGC (((((.(....).)))))	-31.9 kcal/mol	44.1 °C
GATCATCGCGATGATC ((((((....))))))	-48.5 kcal/mol	59.7 °C
GACCAAGAAATTGGTC ((((((....))))))	-25.9 kcal/mol	54.4 °C
GTTCCCGAAAGGGTAAC ((((((....))).)))	-17.6 kcal/mol	40.9 °C
GTCTGACGAAAGTCGGAC (((.(((....))).)))	-35.8 kcal/mol	62.4 °C
GCCCACGGAAACGTAGGC (((.(((....))).)))	-30.6 kcal/mol	48.4 °C
GGATCGGGAAACCGGTCC (((.(((....))).)))	-50.4 kcal/mol	56.1 °C
GGAGTGGCGAAAGCCTCC (((..(((....))))))	-15 kcal/mol	44 °C
GCTAGATCGAAAGATAGC (((..(((....))))))	-19.4 kcal/mol	36.4 °C
GCGGTATACCGC ((((....))))	-27.4 kcal/mol	60.7 °C

Sequence	folding enthalpy [1]	Tm [2]
GCAACTGGAAACAGTTGC (((((((....)))))))	-47.5 kcal/mol	67.1 °C
GCTGCGCGAAAGCGGGGC ((..(((....)))..))	-26.9 kcal/mol	63.1 °C
GCAAAGCGAAAGCCGTGC (((..((....))..)))	-11.4 kcal/mol	39.9 °C
GATCAATACGTTGATC ((((((....))))))	-37.9 kcal/mol	48 °C
GTAACAGAAATGTTAC ((((((....))))))	-32.8 kcal/mol	45.7 °C
GCCAGGGGAAACCCTAGC ((.((((....)))).))	-22.8 kcal/mol	41 °C
GCAACCTCGAAAGAGTGC (((..(((....))))))	-21.7 kcal/mol	36.9 °C
GTTCTAGGAAACCAGAAC (((((.(....).)))))	-26.6 kcal/mol	35.6 °C
GCTCAACGAAAGTTTAGC (((.(((....))).)))	-28.2 kcal/mol	44.5 °C
GGAAGCGAAAGCTCCTCC ((((((....)))..)))	-16.8 kcal/mol	51.3 °C
GATCATGGATATGATC ((((((....))))))	-37.9 kcal/mol	54.1 °C
GATCGTTCATACGATC ((((((....))))))	-46.9 kcal/mol	54.9 °C
GCGAGGCGAAAGCCCAGC ((..(((....)))..))	-10.4 kcal/mol	63.4 °C
GATAATGGAAACATTACC (.(((((....))))).)	-9.26 kcal/mol	22.6 °C
GATCCTGCACAGGATC ((((((....))))))	-47.2 kcal/mol	58.9 °C
GTGTGTGGAAACACATAC ((.((((....)))).))	-20.3 kcal/mol	50 °C
GATATAGGAAACTATGTC ((.((((....)))).))	-21.8 kcal/mol	33.5 °C
GGACACCGAAAGGTCTCC (((.(((....))).)))	-23.8 kcal/mol	40 °C
GCATTACCGAAAGGTTGC (((..(((....))))))	-20.1 kcal/mol	40 °C
GCCCGCGAAAGCGACGGC ((((((....)))..)))	-22.3 kcal/mol	54.9 °C
GGTGACGGAAACGTTGCC ((..(((....)))..))	-34.3 kcal/mol	48.1 °C
GGTCGACGAAAGTCAACC (((.(((....))).)))	-32.2 kcal/mol	49.9 °C
GATGGACGAAAGTCATC (((.(((....))))))	-17.9 kcal/mol	45.7 °C

Sequence	folding enthalpy [1]	Tm [2]
GATCGCTCGGGCGATC ((((((....))))))	-38.6 kcal/mol	69.2 °C
ACATAGAAATATGT (((((....)))))	-7.88 kcal/mol	24.6 °C
GCGGACGAAAGTCGGCGC ((((((....)))..)))	-26.7 kcal/mol	68 °C
CGCCCGGAAACGGCCGCG ((((((....)))..)))	-19.6 kcal/mol	43.8 °C
GATACCGAAAGGTAAATC ((((((....)))..)))	-13.5 kcal/mol	28.7 °C
GCTGTTCGAAAGAAAGC (((.(((....))))))	-15.6 kcal/mol	36.7 °C
GAGGTAGGAAACTATCTC (((.(((....))).)))	-26.6 kcal/mol	38.7 °C
GTGTACGAAAGTAGACAC ((((((....)))..)))	-22.7 kcal/mol	40.8 °C
GCCATCACGAAAGTGGGC (((..(((....))))))	-19.4 kcal/mol	47.2 °C
GTACCAGAAATGGTAC ((((((....))))))	-33.1 kcal/mol	53.2 °C
GTCCCCCGAAAGGGCGAC (((.(((....))).)))	-21.6 kcal/mol	49.1 °C
GCGCACGGAAACGTGTGC ((.((((....)))).))	-41 kcal/mol	67.7 °C
GATCTCCAAGAGATC ((((((...))))))	-30.2 kcal/mol	49.8 °C
GTCCCCGAAAGGGGGGAC ((((((....)))..)))	-11.7 kcal/mol	60.5 °C
GGAAGGGGAAACCTTTCC ((((.((....)).))))	-23.4 kcal/mol	43.3 °C
GGCTTGCGAAAGCATGCC (((.(((....))).)))	-31.4 kcal/mol	66.6 °C
GATCTCATCGAGATC ((((((...))))))	-36.1 kcal/mol	55.8 °C
GATCATATTATGATC ((((((...))))))	-35.9 kcal/mol	48.6 °C
GATCCGTGACCGGATC ((((((....))))))	-44.1 kcal/mol	56 °C
GATCAGGAGCCTGATC ((((((....))))))	-31.6 kcal/mol	49.9 °C
GGATCCGGAAACGGACCC ((.((((....)))).))	-21.2 kcal/mol	50.4 °C
GATCCAAGGATGGATC ((((((....))))))	-27.5 kcal/mol	47.8 °C
GCACTGCGAAAGCATTGC (((.(((....))).)))	-42.6 kcal/mol	52.5 °C

Sequence	folding enthalpy [1]	Tm [2]
GCTCACGAAAGTGGGAGC ((((((....)))..)))	-20.1 kcal/mol	49.9 °C
GCGTGATGACGC ((((....))))	-25.1 kcal/mol	52.8 °C
GACCAGACGAAAGTCGTC (((..(((....))))))	-12.5 kcal/mol	31.7 °C
GAGCGGAAACGCTC (((((....)))))	-27.4 kcal/mol	69.1 °C
GTGATGGGAAACTATCAC (((((.(....).)))))	-32.2 kcal/mol	45.6 °C
GCGATGAATCGC ((((....))))	-26.2 kcal/mol	52.4 °C
TAGCAGAAATGCTA (((((....)))))	-14 kcal/mol	38.1 °C
GCACAGCGAAAGCTATGC (((.(((....))).)))	-40.8 kcal/mol	49.5 °C
GATGACGAAAGTCAGATC ((((((....)))..)))	-17.8 kcal/mol	52.1 °C
GCGGCGCGAAAGCGTAGC ((..(((....)))..))	-26.1 kcal/mol	65.8 °C
GATCGTAAGAACGATC ((((((....))))))	-35.1 kcal/mol	50.5 °C
GCACTGCGAAAGCATCGC ((..(((....)))..))	-12.8 kcal/mol	39.5 °C
GCAACGCGAAAGCTTCGC ((.(.((....)).).))	-8.73 kcal/mol	30 °C
GCATCCGAAAGGAGTTGC ((((((....)))..)))	-15.4 kcal/mol	37.9 °C
CGATTCGGAAACGATCG (((.(((....))))))	-32.8 kcal/mol	44 °C
GATCCAACGATGGATC ((((((....))))))	-34 kcal/mol	48.1 °C
GATCCGTGGTCGGATC ((((((....))))))	-38.8 kcal/mol	58.7 °C
GTGGGTGGAAACATCCAC ((((.((....)).))))	-32.4 kcal/mol	53.5 °C
GATCCTCTTCAGGATC ((((((....))))))	-38.2 kcal/mol	51.3 °C
CGACCGGAAACGGACTCG ((((((....)))..)))	-12.9 kcal/mol	30.7 °C
GATCTACTATTAGATC ((((((....))))))	-33.1 kcal/mol	38.6 °C
GGGACCACGAAAGTGCCC (((..(((....))))))	-15.7 kcal/mol	40 °C
GTAATCGAAAGATGGTAC ((((((....)))..)))	-12.8 kcal/mol	25 °C
